Measured values gathered from unrelated publications.
Lines come from different studies, so protocols differ.

COc1ccnc(CNC(=O)c2cn(Cc3ccc(Cn4ccccc4=O)cc3)nc2C(F)(F)F)c1F
Cmax (male beagle dog, plasma; oral, 1 mg/kg): 200 ng/mL

CC[C@@H]1CN(C(=O)NCC(F)(F)F)C[C@@H]1c1cnc2cnc3[nH]ccc3n12
CL/F (beagle dog, plasma; oral, 1 mg/kg, single dose): 29.3 mL/min/kg

C#Cc1cnc2nc(O)n(C(CC)CC)c2n1
clearance (male beagle dog, plasma; intravenous, 1 mg/kg): 4.3 mL/min/kg

Oc1c(-n2ccnn2)cnn1-c1cc(N2CCOCC2)ncn1
clearance (female dog, blood; intravenous, 3 mg/kg): 18.3 mL/min/kg

CCc1cc(C(=O)NC)c2nccc(N3CCc4c(cc(Cn5ccnc5)cc4-c4cn(C)nc4C(F)(F)F)C3=O)c2c1
Tmax (male Sprague-Dawley rat, plasma; oral, 100 mg/kg, single dose): 1.3 h

COc1ccc2nc(-c3ccccn3)c(N(C)c3ccc(F)cc3)n2c1
CL/F (male CD-1 mouse, plasma; oral, 50 mg/kg, fasted): 917 mL/min/kg

COCc1nn(Cc2ccc(Cn3ccccc3=O)cc2)cc1C(=O)NCc1nccc(OC)c1F
Cmax (male beagle dog, plasma; oral, 1 mg/kg): 284 ng/mL

CC(C)(Nc1nc(-c2ccccn2)nc2ccccc12)c1ccccn1
C0 (female BALB/c mouse, plasma; intravenous, 1 mg/kg): 1800 ng/mL

CCn1c(=O)c(-c2cc(NC(=O)Nc3ccccc3)c(F)cc2Br)cc2cnc(NC)cc21
Cmax (beagle dog, plasma; oral, 5 mg/kg, single dose): 544 ng/mL

C=CC(=O)N1CC2CC(n3nc(-c4ccc(C(=O)Nc5ccccn5)cc4)c4c(N)ncnc43)CC2C1 (centres unmarked)
Tmax (male Wistar rat, plasma; oral, 30 mg/kg): 2 h

COc1cc2c3c(n(CCCN4CCOCC4)c(=O)c2cc1OC)-c1cc2c(cc1C3=O)OCO2
Cmax (female beagle dog, plasma; intravenous, 100 mg/m², infusion): 547 ng/mL

COc1cc(OC)c2nccc(N3CCc4c(cc(Cn5ccnc5)cc4-c4cn(C)nc4C(F)(F)F)C3=O)c2c1
C0 (male CD-1 mouse, plasma; intravenous, 3 mg/kg): 1600 ng/mL

CC[C@H](C)[C@@H]1NC(=O)[C@@](C)(NC(=O)[C@H](CCCNC(=N)N)NC(=O)[C@H](CC(C)C)NC(=O)[C@@H](NC(=O)[C@H](CCC(N)=O)NC(=O)[C@H](CC(C)C)NC(C)=O)[C@@H](C)O)CCCC=CCCC[C@@](C)(C(=O)N[C@@H](CC(C)C)C(=O)N[C@@H](Cc2ccc3ccccc3c2)C(N)=O)NC(=O)[C@H](CCCNC(=N)N)NC(=O)[C@H](CCC(N)=O)NC1=O
clearance (male BALB/c mouse, plasma; intravenous, 10 mg/kg): 0.713 mL/min/kg

CNC(=O)c1cc(OC)cc2c(N3CCc4c(cc(Cn5ccnc5)cc4-c4cn(C)nc4C(F)(F)F)C3=O)ccnc12
C0 (male CD-1 mouse, plasma; intravenous, 3 mg/kg): 8370 ng/mL

CC(C)(C)c1ccc(O)c(CN(Cc2cc(C(C)(C)C)ccc2O)C2CCC(NC(N)=O)CC2)c1 (centres unmarked)
clearance (male C57BL/6 mouse, plasma; intraperitoneal, 25 mg/kg, single dose): 26.7 mL/min/kg

Cc1ccc2cncc(N3CCc4c(cc(Cn5ccnc5)cc4-c4cn(C)nc4C(F)(F)F)C3=O)c2c1
C0 (male CD-1 mouse, plasma; intravenous, 3 mg/kg): 5480 ng/mL

CC(C)Oc1c(NC(=O)c2ccc(NC(=O)[C@H](CC(N)=O)NC(=O)c3ccc(NC(=O)c4ccc(C#N)cc4)cc3)cc2)ccc(C(=O)Nc2ccc(C(=O)O)cc2)c1O
CL/F (male CD-1 mouse, plasma; subcutaneous, 5 mg/kg, single dose): 163 mL/min/kg
